Results: ChEMBL document CHEMBL1141231, “Discovery and development of a new class of potent, selective, orally active oxytocin receptor antagonists” (J Med Chem, 2005)
Converted amounts (≈) assume the structure as drawn.

Key:
Vasopressin V1a receptor [1] = target: T1, Vasopressin V1a receptor (Homo sapiens, UniProt P37288); assay: Displacement of [125I]LVA antagonist from human vasopressin 1a receptor expressed in HEK293-EBNA cells; format: cell-based
Target sequence in this assay (P37288 whole entry): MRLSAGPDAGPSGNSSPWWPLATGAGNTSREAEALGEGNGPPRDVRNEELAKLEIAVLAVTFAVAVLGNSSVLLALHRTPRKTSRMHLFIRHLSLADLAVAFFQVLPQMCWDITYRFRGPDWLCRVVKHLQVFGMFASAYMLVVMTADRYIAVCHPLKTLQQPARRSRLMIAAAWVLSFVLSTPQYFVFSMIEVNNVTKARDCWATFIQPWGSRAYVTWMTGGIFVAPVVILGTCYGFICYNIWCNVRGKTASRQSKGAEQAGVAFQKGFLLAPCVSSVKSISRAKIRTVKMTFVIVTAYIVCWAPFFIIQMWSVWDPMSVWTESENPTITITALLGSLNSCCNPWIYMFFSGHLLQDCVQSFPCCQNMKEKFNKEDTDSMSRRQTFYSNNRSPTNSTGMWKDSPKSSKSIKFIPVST

Homo sapiens = species: Homo sapiens; assay: Selectivity for human vasopressin V1a receptor over human oxytocin receptor
Oxytocin receptor [2] = target: T2, Oxytocin receptor (Homo sapiens, UniProt P30559); assay: biochemical; format: cell-based, HEK293-EBNA
T2 sequence (P30559 whole entry): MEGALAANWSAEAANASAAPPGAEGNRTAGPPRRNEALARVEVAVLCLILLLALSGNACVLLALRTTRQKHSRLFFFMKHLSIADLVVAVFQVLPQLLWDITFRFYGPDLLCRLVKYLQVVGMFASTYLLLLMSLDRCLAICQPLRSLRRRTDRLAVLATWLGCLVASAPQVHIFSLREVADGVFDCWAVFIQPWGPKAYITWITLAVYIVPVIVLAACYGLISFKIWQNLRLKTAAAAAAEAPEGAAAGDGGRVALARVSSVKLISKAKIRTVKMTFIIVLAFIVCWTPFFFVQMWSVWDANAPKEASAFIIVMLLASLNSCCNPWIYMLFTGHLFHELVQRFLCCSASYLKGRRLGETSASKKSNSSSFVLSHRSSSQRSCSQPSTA

Oxytocin receptor [3] = target: T2, Oxytocin receptor; assay: Inhibitory activity against human Oxytocin induced intracellular Calcium mobilization in human Oxytocin receptor transfected HEK293-EBNA cells; format: functional, cell-based
Oxytocin receptor [4] = target: T3, Oxytocin receptor (Rattus norvegicus, UniProt P70536); assay: Displacement of [125I]OVTA antagonist from rat oxytocin receptor expressed in HEK293-EBNA cells; format: cell-based
T3 sequence (P70536 whole entry): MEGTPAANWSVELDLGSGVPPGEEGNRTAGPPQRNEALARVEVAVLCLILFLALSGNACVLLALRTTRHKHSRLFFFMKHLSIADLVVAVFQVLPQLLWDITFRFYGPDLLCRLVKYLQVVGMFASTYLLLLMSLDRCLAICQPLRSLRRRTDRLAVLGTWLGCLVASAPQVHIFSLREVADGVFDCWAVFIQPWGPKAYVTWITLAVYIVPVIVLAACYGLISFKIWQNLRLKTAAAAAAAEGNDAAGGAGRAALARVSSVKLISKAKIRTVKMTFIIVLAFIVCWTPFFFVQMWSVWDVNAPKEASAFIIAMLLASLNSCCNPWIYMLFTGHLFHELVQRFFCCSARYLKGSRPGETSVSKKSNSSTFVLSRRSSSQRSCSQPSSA

[5] = target: T4, Oxytocin receptor (Homo sapiens) (UniProt P30559); assay: Displacement of [125I]OVTA antagonist from human oxytocin receptor expressed in HEK293-EBNA cells at 10 uM; format: cell-based
T4 sequence (whole entry): T2 sequence (P30559 whole entry)

Vasopressin V1a receptor [6] = target: T1, Vasopressin V1a receptor; conditions: HEK293-EBNA, at 10 µM
Target sequence in this assay (P37288 whole entry, looked up): as the sequence (P37288 whole entry) above

[7] = Dissociation constant of the compound; format: physicochemical
[8] = target: T5, Oxytocin receptor (Rattus norvegicus) (UniProt P70536); assay: In vivo efficacy against oxytocin-induced uterine contractions in nonpregnant rats administered iv; format: functional, organism-based
T5 sequence (whole entry): T3 sequence (P70536 whole entry)
Summary of the method: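 Anaesthetized nonpregnant rats; compound given as a solution by iv infusion in NP3S, PEG/saline or saline. Contractions read as AUC of intraluminal uterine pressure over 35 min, relative to the third OT injection, and expressed as % inhibition versus a vehicle group. ED50 is taken from a dose-response curve of peak inhibition values.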

[9] = target: T5, Oxytocin receptor (Rattus norvegicus); assay: Inhibition of oxytocin-induced uterine contractions in nonpregnant rats administered at 30 mg/kg, po; format: functional, organism-based; set-up: dose 30 mg/kg
Summary of the method: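 Anaesthetized nonpregnant rats dosed orally by esophagus cannulation with a solution in NP3S, PEG/saline or saline. Uterine intraluminal pressure AUC is read versus vehicle. The value is the maximum inhibition within a 3 h interval after OT administration.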

[10] = target: T5, Oxytocin receptor (Rattus norvegicus); assay: Inhibition of oxytocin-induced uterine contractions in nonpregnant rats administered at 10 mg/kg, iv; format: functional, organism-based; set-up: dose 10 mg/kg
Summary of the method: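 Anaesthetized nonpregnant rats; compound given as a solution by iv infusion in NP3S, PEG/saline or saline. Uterine intraluminal pressure AUC is read relative to the third OT injection. Inhibition is taken versus vehicle values at 5 min after OT administration.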

[11] = Stability of compound in presence of rat liver microsomes; format: ADME
Summary of the method: (§1)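 Liver microsomes (human or rat) at final […] in 0.1 M phosphate pH 7.4 with compound at final 40 µM (1% DMSO), preincubated at 37 °C; reaction started with 1 mM NADPH; stopped with cold acetonitrile at 0, 20 and 60 min.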

Liver microsomes = assay: Stability of compound in presence of human liver microsomes; format: ADME, Microsome; summary of the method: as §1
[12] = Inhibitory activity against cytochrome P450; format: ADME
Summary of the method: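 Baculovirus/insect-cell expressed CYP isoforms incubated with compound at several concentrations in 1% DMSO plus isoform-specific fluorogenic substrate; fluorescence after a fixed reaction time used to compute % inhibition and IC50.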

[13] = Solubility in saline; format: physicochemical
[14] = Solubility in aqueous medium; format: physicochemical; conditions: aqueous medium; read-out: Solubility
Vasopressin V2 receptor = Vasopressin V2 receptor (Homo sapiens, UniProt P30518); assay: Displacement of [125I]LVA antagonist from human vasopressin 2 receptor expressed in HEK293-EBNA cells; format: cell-based
Sequence of Vasopressin V2 receptor (P30518 whole entry): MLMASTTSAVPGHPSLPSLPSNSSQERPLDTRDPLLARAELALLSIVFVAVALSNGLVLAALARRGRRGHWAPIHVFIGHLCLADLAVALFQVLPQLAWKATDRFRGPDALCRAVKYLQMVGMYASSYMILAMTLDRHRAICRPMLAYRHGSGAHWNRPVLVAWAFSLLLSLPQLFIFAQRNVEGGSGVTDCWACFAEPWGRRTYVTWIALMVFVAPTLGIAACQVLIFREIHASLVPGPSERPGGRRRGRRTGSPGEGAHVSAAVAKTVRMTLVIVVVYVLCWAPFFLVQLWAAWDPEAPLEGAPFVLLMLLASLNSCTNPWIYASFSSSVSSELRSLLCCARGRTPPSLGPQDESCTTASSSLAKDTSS

[15] = Oral bioavailability in rat; format: ADME, organism-based; conditions: in vivo
Rattus norvegicus = assay: Inhibition of spontaneous uterine contraction in late-term pregnant rats at 30 mg/kg, po

Structure (SMILES) | Ki (Vasopressin V1a receptor [1]) | Ratio Ki (Homo sapiens) | Ki (Oxytocin receptor [2]) | IC50 (Oxytocin receptor [3]) | Ki (Oxytocin receptor [4]) | inhibition [5] | inhibition (Vasopressin V1a receptor [6]) | other results
CCOc1ccc(S(=O)(=O)N(CC(=O)N/N=C2\C(=O)Nc3ccncc32)c2ccc(Cl)cc2)cc1 | 3610 nM | 56 | 64 nM | – | – | – | – | pKa [7]: 4.4
CN(C)CCCOc1ccc(S(=O)(=O)N(CC(=O)N/N=C2\C(=O)Nc3ccccc32)c2ccc(Cl)cc2)cc1 | 65 nM | 59 | 1.1 nM | 14 nM | 4.6 nM | – | – | ED50 [8]: 7.5 mg/kg; inhibition [9]: 22%; inhibition [10]: 67.4%; metabolised [11]: 26%; MET (Liver microsomes): 0%; IC50 [12]: > 1000 nM
CN(C)CCCOc1ccc(S(=O)(=O)N(CC(=O)N/N=C2\C(=O)NC(=O)c3ccccc32)c2ccc(Cl)cc2)cc1 | 730 nM | 456 | 1.6 nM | 15 nM | 2.7 nM | – | – | inhibition [10]: 39.8%; metabolised [11]: 89%; MET (Liver microsomes): 91%; solubility [13]: 2 µg/mL (≈ 3.34 µM); solubility [14]: 580 µg/mL (≈ 970 µM); IC50 [12]: > 1000 nM
CCOc1ccc(S(=O)(=O)N(CC(=O)NN)c2ccc(C)cc2)cc1 | – | – | – | – | – | < 50% | < 50% | –
Cc1ccc(N(CC(=O)Nc2cccc(Cl)c2C)S(C)(=O)=O)cc1 | – | – | – | – | – | < 50% | < 50% | –
CN(C)CCCOc1ccc(S(=O)(=O)N(CC(=O)N/N=C2\C(=O)Nc3ccncc32)c2ccc(Cl)cc2)cc1 | 618 nM | 5 | 115 nM | 840 nM | 140 nM | – | – | inhibition [10]: 23.8%; metabolised [11]: 41%; MET (Liver microsomes): 20%; IC50 [12]: > 1000 nM
CN(C)CCCOc1ccc(S(=O)(=O)N(CC(=O)/N=N/c2c(O)[nH]c3ccncc23)c2ccc(Cl)cc2)cc1.O=C(O)C(F)(F)F | – | – | – | – | – | – | – | solubility [13]: 10000 µg/mL; solubility [14]: 20000 µg/mL
CC(C)CCN(CC(=O)N1CCc2ccccc2C1)S(=O)(=O)c1ccccc1 | – | – | – | – | – | < 50% | < 50% | –

Second part, led by results:

Ki (Vasopressin V1a receptor [1]) | Ratio Ki (Homo sapiens) | Ki (Oxytocin receptor [2]) | IC50 (Oxytocin receptor [3]) | Ki (Oxytocin receptor [4]) | inhibition [5] | inhibition (Vasopressin V1a receptor [6]) | Structure (SMILES) | other results
176 nM | 84 | 2.1 nM | 59 nM | 15 nM | – | – | CN(C)CCOc1ccc(S(=O)(=O)N(CC(=O)N/N=C2\C(=O)Nc3ccccc32)c2ccc(Cl)cc2)cc1 | –
– | – | – | – | – | < 50% | < 50% | CCOc1ccc(S(=O)(=O)N(CC(=O)OC)c2ccc(C)cc2)cc1 | –
– | – | – | – | – | < 50% | < 50% | COc1ccc(N(CC(=O)Nc2cccc(Cl)c2C)S(=O)(=O)c2ccccc2)cc1Cl | –
1410 nM | – | 14 nM | 30 nM | 25 nM | – | – | CCOc1ccc(S(=O)(=O)N(CC(=O)NN=C2C(=O)Nc3ccccc32)c2ccc(C)cc2)cc1 | Ki (Vasopressin V2 receptor): 2500 nM; solubility [13]: < 1 µg/mL; solubility [14]: < 1 µg/mL; bioavailability [15]: 6%
42 nM | 65 | 0.65 nM | – | 0.67 nM | – | – | CN(C)CCCNC(=O)CCc1ccc(S(=O)(=O)N(CC(=O)N/N=C2\C(=O)Nc3ccccc32)c2ccc(Cl)cc2)cc1 | ED50 [8]: 1.4 mg/kg; inhibition [9]: 35%; inhibition [10]: 72%; metabolised [11]: 0%; MET (Liver microsomes): 18%; inhibition in vivo at 30 mg/kg (Rattus norvegicus): 29.3%; IC50 [12]: > 1000 nM
– | – | – | – | – | < 50% | < 50% | Cc1ccc(N(CC(=O)N/N=C/c2ccccc2Cl)S(=O)(=O)c2ccccc2)cc1 | –
